The target in experiment [1] is T1, Carbonic anhydrase 12 (Homo sapiens, UniProt O43570). Briefly: Binding affinity to human recombinant CA12 catalytic domain assessed as dissociation rate constant after 30 secs by surface plasmon resonance assay. A general note: SPR reads the build-up and loss of mass on a sensor chip optically.
The target of experiment [2] is T2, Carbonic anhydrase 7 (Homo sapiens, UniProt P43166). Briefly: Binding affinity to human recombinant CA7 assessed as dissociation rate constant after 30 secs by surface plasmon resonance assay.
T2 sequence (P43166 whole entry): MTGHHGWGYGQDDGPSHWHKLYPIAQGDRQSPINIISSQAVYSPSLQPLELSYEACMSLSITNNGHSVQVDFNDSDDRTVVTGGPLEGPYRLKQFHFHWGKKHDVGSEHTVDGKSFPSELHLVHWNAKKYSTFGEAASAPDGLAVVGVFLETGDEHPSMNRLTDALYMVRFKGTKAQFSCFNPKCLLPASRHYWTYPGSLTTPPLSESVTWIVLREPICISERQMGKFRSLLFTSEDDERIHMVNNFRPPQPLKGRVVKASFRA
Experiment [3] addresses T2, Carbonic anhydrase 7. Briefly: Binding affinity to human recombinant CA7 assessed as association rate constant after 30 secs by surface plasmon resonance assay. The conditions noted are these: read-out: kon (M-1-s-1).
The target of experiment [4] is T1, Carbonic anhydrase 12. Briefly: Binding affinity to human recombinant CA12 catalytic domain assessed as association rate constant after 30 secs by surface plasmon resonance assay. The note with it: read-out: kon (M-1-s-1).
The target in experiment [5] is T3, Carbonic anhydrase 13 (Homo sapiens, UniProt Q8N1Q1). Briefly: Binding affinity to human recombinant CA13 assessed as dissociation rate constant after 30 secs by surface plasmon resonance assay.
T3 sequence (Q8N1Q1 whole entry): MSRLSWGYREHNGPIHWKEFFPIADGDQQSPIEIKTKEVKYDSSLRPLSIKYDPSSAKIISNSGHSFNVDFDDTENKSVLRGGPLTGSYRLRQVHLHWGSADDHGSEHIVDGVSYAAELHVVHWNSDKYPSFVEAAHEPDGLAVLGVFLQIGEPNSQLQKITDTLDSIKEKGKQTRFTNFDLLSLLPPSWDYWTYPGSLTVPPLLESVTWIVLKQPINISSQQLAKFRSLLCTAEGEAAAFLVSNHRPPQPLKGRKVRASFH
The target of experiment [6] is T4, Carbonic anhydrase 2 (Homo sapiens, UniProt P00918). Briefly: Binding affinity to human recombinant CA2 expressed in Escherichia coli assessed as association rate constant after 30 secs by surface plasmon resonance assay. The note with it: read-out: kon (M-1-s-1).
In experiment [7] the target is T4, Carbonic anhydrase 2. Briefly: Binding affinity to human recombinant CA2 expressed in Escherichia coli assessed as dissociation rate constant after 30 secs by surface plasmon resonance assay.
For experiment [8], the target named is T3, Carbonic anhydrase 13. Briefly: Binding affinity to human recombinant CA13 assessed as association rate constant after 30 secs by surface plasmon resonance assay. The conditions noted are these: read-out: kon (M-1-s-1).
Experiment [9] deals with T5, Carbonic anhydrase 1 (Homo sapiens, UniProt P00915). Briefly: Binding affinity to human recombinant CA1 expressed in Escherichia coli assessed as dissociation rate constant after 30 secs by surface plasmon resonance assay. In a few lines: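 CA I immobilized by amine coupling (75 µg mL−1 in 10 mM sodium acetate, pH 5) to about 6000 RU. SPR run at 25 °C in PBST with 2 % DMSO, pH 7.4. Ligand given as 2-fold series, 15.6–2000 nM, at 30 or 90 µL min−1. Association 30 s, dissociation 180 s; sulphanilamide 200 µM regeneration where needed. kd from non-linear fit to one-step binding with mass transport.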
T5 sequence (P00915 whole entry): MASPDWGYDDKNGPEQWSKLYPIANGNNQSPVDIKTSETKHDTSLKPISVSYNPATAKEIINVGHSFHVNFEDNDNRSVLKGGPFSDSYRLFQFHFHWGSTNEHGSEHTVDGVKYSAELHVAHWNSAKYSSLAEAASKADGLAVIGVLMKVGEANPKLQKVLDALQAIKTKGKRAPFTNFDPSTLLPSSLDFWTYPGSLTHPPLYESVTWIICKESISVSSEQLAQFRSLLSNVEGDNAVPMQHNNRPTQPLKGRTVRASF

Experiment [10] has as its target T5, Carbonic anhydrase 1. Briefly: Binding affinity to human recombinant CA1 expressed in Escherichia coli assessed as association rate constant after 30 secs by surface plasmon resonance assay. In outline:
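Full-length enzyme amine-coupled to a carboxymethyl-dextran chip (75 µg/mL in 10 mM sodium acetate pH 5, about 6000 RU). SPR at 25 °C in PBST pH 7.4 with 2% DMSO. Ligands injected as 2-fold series, 15.6–2000 nM, at 30 or 90 µL/min. Association 30 s, dissociation 180 s. Regeneration with 200 µM sulphanilamide. ka from non-linear fit to a one-step binding model with mass transport.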

The values that follow come from BindingDB's records for doi:10.1021/acs.jmedchem.5b01723 (Uppsala University, 2016).

T1 sequence (O43570 whole entry, the tested form may be a part): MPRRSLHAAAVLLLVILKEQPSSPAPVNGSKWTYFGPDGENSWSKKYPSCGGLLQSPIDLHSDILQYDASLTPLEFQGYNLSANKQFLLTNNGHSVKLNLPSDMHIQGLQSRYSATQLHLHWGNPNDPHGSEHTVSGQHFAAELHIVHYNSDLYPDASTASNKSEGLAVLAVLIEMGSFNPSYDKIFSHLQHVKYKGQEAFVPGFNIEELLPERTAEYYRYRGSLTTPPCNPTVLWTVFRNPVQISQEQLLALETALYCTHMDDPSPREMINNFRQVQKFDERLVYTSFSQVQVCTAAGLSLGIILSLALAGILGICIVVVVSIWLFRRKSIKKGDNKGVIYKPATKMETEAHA

Turning to `CCCSc1c(F)c(F)c(S(N)(=O)=O)c(NC2CCCCCCC2)c1F` [carbonic anhydrase (CA) inhibitors, benzenesulphonamide ligand, 12], the koff in [1] was determined as 0.05 s⁻¹; in [2], 0.01 s⁻¹. The kon in experiment [3] turned out to be 20000 M⁻¹ s⁻¹; in [4] it was 130000 M⁻¹ s⁻¹.
Regarding `CCCS(=O)(=O)c1c(F)c(F)c(S(N)(=O)=O)c(F)c1NC1CCCCCCC1` [carbonic anhydrase (CA) inhibitors, benzenesulphonamide ligand, 13], the koff in experiment [2] was 0.002 s⁻¹; in [5], 0.0079 s⁻¹; in [7], 0.0087 s⁻¹. Also, the kon was 49000 M⁻¹ s⁻¹ in experiment [3], 86000 M⁻¹ s⁻¹ in experiment [6] and 510000 M⁻¹ s⁻¹ in experiment [8].
As to `CNc1c(F)c(S(N)(=O)=O)c(F)c(F)c1S(=O)(=O)CCc1ccccc1` [carbonic anhydrase (CA) inhibitors, benzenesulphonamide ligand, 14], the koff in experiment [1] is 0.14 s⁻¹; in experiment [2] it was 0.013 s⁻¹; in experiment [9], 0.01 s⁻¹; in experiment [7], 0.0082 s⁻¹. In addition, the kon in experiment [3] came to 290000 M⁻¹ s⁻¹; in [6], 1.3e+06 M⁻¹ s⁻¹; in experiment [10], 390000 M⁻¹ s⁻¹; in [4], 1.5e+06 M⁻¹ s⁻¹.
On to `CC(C)(C)Nc1c(F)c(S(N)(=O)=O)c(F)c(F)c1S(=O)(=O)CCc1ccccc1` [carbonic anhydrase (CA) inhibitors, benzenesulphonamide ligand, 15], for which, in experiment [1], the koff stood at 0.011 s⁻¹. Also, the kon in experiment [4] came to 180000 M⁻¹ s⁻¹.
For `COc1ccc(CNc2c(F)c(F)c(F)c(F)c2S(N)(=O)=O)cc1` [carbonic anhydrase (CA) inhibitors, benzenesulphonamide ligand, 15], the off-rate (koff) in [2] is 0.14 s⁻¹; in experiment [5], 0.022 s⁻¹; in [9], 0.0066 s⁻¹; in experiment [7] it was 0.026 s⁻¹. Moreover, the kon in experiment [3] was found to be 30000 M⁻¹ s⁻¹; in experiment [6], 390000 M⁻¹ s⁻¹; in [10] it was 110000 M⁻¹ s⁻¹; in [8] it was 100000 M⁻¹ s⁻¹.
For `NS(=O)(=O)c1c(F)c(F)c(N2CCCCC2)c(F)c1F` [carbonic anhydrase (CA) inhibitors, benzenesulphonamide ligand, 16], the koff in experiment [1] came to 0.041 s⁻¹; in [2], 0.071 s⁻¹; in [5], 0.011 s⁻¹; in experiment [7], 0.0093 s⁻¹. For the same molecule, the kon stood at 2.6e+06 M⁻¹ s⁻¹ in [3], 1.4e+06 M⁻¹ s⁻¹ in [6], 920000 M⁻¹ s⁻¹ in experiment [8] and 880000 M⁻¹ s⁻¹ in experiment [4].

A word on the koff: it is a measure of how fast the partners let go of each other. What is called kon is a measure of how fast the partners come together.
